What was measured:
DNA gyrase subunit B [1] = target: T1, DNA gyrase subunit B (Escherichia coli, UniProt P0AES6); experiment: Inhibition of Escherichia coli ATCC 25922 DNA gyrase B using relaxed pNO1 DNA as substrate incubated for 30 mins and measured by sybrGOLD staining based fluorescence assay
[2] = target: DNA gyrase subunit B (Staphylococcus aureus) (UniProt P0A0K8); experiment: Inhibition of Staphylococcus aureus DNA gyrase B assessed as residual activity at 100 uM using relaxed pNO1 DNA as substrate incubated for 30 mins and measured by sybrGOLD staining based fluorescence assay
Sequence of DNA gyrase subunit B (Staphylococcus aureus) (P0A0K8 2-644 limits assumed): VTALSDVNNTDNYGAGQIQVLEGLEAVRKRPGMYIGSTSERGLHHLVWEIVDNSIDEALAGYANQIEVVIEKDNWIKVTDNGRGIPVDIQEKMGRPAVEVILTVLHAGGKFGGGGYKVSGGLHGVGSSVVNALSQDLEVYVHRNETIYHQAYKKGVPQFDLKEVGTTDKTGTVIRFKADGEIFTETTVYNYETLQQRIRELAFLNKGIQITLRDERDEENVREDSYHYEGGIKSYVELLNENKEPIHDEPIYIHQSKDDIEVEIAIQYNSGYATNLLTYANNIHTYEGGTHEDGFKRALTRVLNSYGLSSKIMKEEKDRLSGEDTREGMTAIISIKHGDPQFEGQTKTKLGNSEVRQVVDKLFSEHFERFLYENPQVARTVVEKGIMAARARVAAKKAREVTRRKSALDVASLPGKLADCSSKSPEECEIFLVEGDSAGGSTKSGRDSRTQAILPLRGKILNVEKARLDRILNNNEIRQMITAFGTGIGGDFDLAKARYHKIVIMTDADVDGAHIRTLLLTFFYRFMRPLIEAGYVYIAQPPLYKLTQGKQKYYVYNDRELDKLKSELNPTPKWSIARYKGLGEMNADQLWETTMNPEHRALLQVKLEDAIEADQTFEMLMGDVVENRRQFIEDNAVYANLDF
Summary of the method: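 Gyrase supercoiling with 1.5 U enzyme and 0.75 µg relaxed pNO1 plasmid. 30 min at 37 °C, stopped with pH 5.0 TF buffer. Triplex capture on immobilized biotinylated oligonucleotide, 30 min at room temperature. Washed, SybrGOLD-stained, fluorescence 485/535 nm. Residual activity at 100 µM; 1% DMSO negative control.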

[3] = target: DNA gyrase subunit B (Escherichia coli) (UniProt P0AES6); experiment: Inhibition of Escherichia coli DNA ATCC 25922 gyrase B assessed as residual activity at 100 uM using relaxed pNO1 DNA as substrate incubated for 30 mins and measured by sybrGOLD staining based fluorescence assay; conditions: Escherichia coli ATCC 25922
Summary of the method: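 Gyrase supercoiling with 1.5 U enzyme and 0.75 µg relaxed pNO1 plasmid. 30 min at 37 °C, stopped with pH 5.0 TF buffer. Triplex capture on immobilized biotinylated oligonucleotide, 30 min at room temperature. Residual activity at 100 µM; 1% DMSO negative control.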

DNA gyrase subunit B [4] = target: DNA gyrase subunit B (Staphylococcus aureus, UniProt P0A0K8); experiment: Inhibition of Staphylococcus aureus DNA gyrase B using relaxed pNO1 DNA as substrate incubated for 30 mins and measured by sybrGOLD staining based fluorescence assay
Sequence of DNA gyrase subunit B (Staphylococcus aureus, UniProt P0A0K8) (P0A0K8 whole entry): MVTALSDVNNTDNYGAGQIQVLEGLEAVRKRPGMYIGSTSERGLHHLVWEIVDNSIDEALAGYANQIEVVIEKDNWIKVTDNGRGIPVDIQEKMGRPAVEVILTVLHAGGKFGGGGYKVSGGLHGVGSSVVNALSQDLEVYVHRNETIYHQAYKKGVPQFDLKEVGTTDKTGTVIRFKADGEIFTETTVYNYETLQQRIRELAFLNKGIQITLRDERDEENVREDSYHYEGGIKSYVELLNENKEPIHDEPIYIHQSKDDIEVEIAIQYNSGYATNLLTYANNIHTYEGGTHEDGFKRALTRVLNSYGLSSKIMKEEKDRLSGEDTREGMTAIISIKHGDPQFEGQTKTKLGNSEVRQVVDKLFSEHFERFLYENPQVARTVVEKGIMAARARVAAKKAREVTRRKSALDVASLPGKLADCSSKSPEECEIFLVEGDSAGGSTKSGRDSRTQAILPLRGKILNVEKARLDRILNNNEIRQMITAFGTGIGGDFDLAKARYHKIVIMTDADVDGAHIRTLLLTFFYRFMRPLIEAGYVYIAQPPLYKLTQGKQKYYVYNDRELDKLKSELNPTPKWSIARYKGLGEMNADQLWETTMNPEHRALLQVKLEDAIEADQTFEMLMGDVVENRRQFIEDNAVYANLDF

DNA gyrase subunit B [5] = target: T1, DNA gyrase subunit B; experiment: Binding affinity to Escherichia coli ATCC 25922 DNA gyrase B by surface plasmon resonance assay
Summary of the method: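 Running buffer: 10 mM Hepes, 150 mM NaCl, 3 mM EDTA, 0.005% P20, pH 7.4, plus 1% DMSO. Injections at 30 µL/min for 90 s, 120 s dissociation. At least eight concentrations, three parallel titrations. Kd from 1:1 steady-state fit of responses 5 s before injection end.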

[6] = Inhibition of Escherichia coli DNA gyrase using relaxed pBR322 DNA as substrate after 3 hrs by agarose electrophoresis
[7] = Inhibition of Staphylococcus aureus DNA gyrase using relaxed pBR322 DNA as substrate after 3 hrs by agarose electrophoresis

Compound | IC50 (DNA gyrase subunit B [1]) [µM] | Activity [3] [%] | also measured
O=C(O)CCCC(=O)N1CCC(NC(=O)c2cc(Br)c(Br)[nH]2)CC1 | 3.18 | – | Activity [2]: 71%
CC(C)(C)OC(=O)N1CCC(NC(=O)c2cc(Br)c(Br)[nH]2)CC1 | > 50 | – | –
C=CCN(C(=O)c1cc(Br)c(Br)[nH]1)C1CCN(C(=O)CCC(=O)OC)CC1 | – | 36 | –
CC(C)(C)OC(=O)N1CCC(NC(=O)c2cc3ccccc3[nH]2)CC1 | – | 100 | –
COC(=O)CC(=O)N1CCC(NC(=O)c2cc(Br)c(Br)[nH]2)CC1 | 13.7 | – | –
O=C(O)CCNC(=O)[C@H]1CC[C@H](CNC(=O)c2cc(Br)c(Br)[nH]2)CC1 | – | 100 | –
O=C(O)CC(=O)N1CCN(C(=O)c2cc(Br)c(Br)[nH]2)CC1 | 1080 | – | IC50 (DNA gyrase subunit B [4]): Not Active
O=C(O)c1ccc(C(=O)N2CCC(NC(=O)c3cc4ccccc4[nH]3)CC2)cc1 | – | 100 | –
COC(=O)CCCC(=O)N1CCC(NC(=O)c2cc(Br)c(Br)[nH]2)CC1 | 11.2 | – | –
O=C(O)c1cccc(CN2CCC(NC(=O)c3cc(Br)c(Br)[nH]3)CC2)c1 | 49.5 | – | Kd (DNA gyrase subunit B [5]): 11.2 µM; Activity [2]: 100%
COC(=O)CC(=O)N1CCN(C(=O)c2cc(Br)c(Br)[nH]2)CC1 | – | 78 | –
O=C(O)CNC(=O)[C@H]1CC[C@@H](NC(=O)c2cc(Br)c(Br)[nH]2)CC1 | – | 100 | –
COC(=O)CCC(=O)N1CCC(NC(=O)c2cc(Br)c(Br)[nH]2)CC1 | 20.9 | – | –
COC(=O)CNC(=O)[C@H]1CC[C@H](NC(=O)c2cc(Br)c(Br)[nH]2)CC1 | – | 100 | –
COC(=O)c1ccc(C(=O)N2CCC(NC(=O)c3cc(Br)c(Br)[nH]3)CC2)cc1 | 480 | – | –
COC(=O)c1cccc(CN2CCC(NC(=O)c3cc(Br)c(Br)[nH]3)CC2)c1 | – | 100 | –
O=C(O)CC(=O)N1CCC(NC(=O)c2cc(Br)c(Br)[nH]2)CC1 | 10.8 | – | Activity [2]: 80%
O=C(NC1CCN(C(=O)c2ccc(O)c(O)c2)CC1)c1cc2ccccc2[nH]1 | 150 | – | –
O=C(O)C(=O)N1CCC(NC(=O)c2cc(Br)c(Br)[nH]2)CC1 | 49.2 | – | –

Compound | IC50 (DNA gyrase subunit B [1]) [µM] | Activity [3] [%] | also measured
COC(=O)CC(=O)N1CCC(NC(=O)c2cc3ccccc3[nH]2)CC1 | – | 100 | –
CO[C@@H]1[C@@H](OC(N)=O)[C@@H](O)[C@H](Oc2ccc3c(O)c(NC(=O)c4ccc(O)c(CC=C(C)C)c4)c(=O)oc3c2C)OC1(C)C [NOVOBIOCIN] | – | – | IC50 [6]: 0.08 µM; IC50 [7]: 0.01 µM
COC(=O)CNC(=O)[C@H]1CC[C@H](CNC(=O)c2cc(Br)c(Br)[nH]2)CC1 | – | 100 | –
COC(=O)c1ccc(CN2CCC(NC(=O)c3cc(Br)c(Br)[nH]3)CC2)cc1 | – | 100 | –
COC(=O)CCNC(=O)[C@H]1CC[C@@H](NC(=O)c2cc(Br)c(Br)[nH]2)CC1 | – | 100 | –
COC(=O)c1ccc(C(=O)N2CCC(NC(=O)c3cc4ccccc4[nH]3)CC2)cc1 | – | 88 | –
O=C(O)c1ccc(CN2CCC(NC(=O)c3cc(Br)c(Br)[nH]3)CC2)cc1 | 63.1 | – | Activity [2]: 100%
O=C(O)CCC(=O)N1CCC(N(Cc2ccccc2)C(=O)c2cc(Br)c(Br)[nH]2)CC1 | 49.5 | – | Kd (DNA gyrase subunit B [5]): 11.2 µM
C=CCN(C(=O)c1cc2ccccc2[nH]1)C1CCN(C(=O)CCC(=O)O)CC1 | – | 100 | –
O=C(O)CCC(=O)N1CCC(NC(=O)c2cc3ccccc3[nH]2)CC1 | – | 100 | –
Nc1ncc(C(=O)N2CCN(C(=O)c3cccnc3)CC2)[nH]1 | – | 100 | –
Nc1ncc(C(=O)N2CCN(C(=O)[C@@H]3CCCN3)CC2)[nH]1 | – | 100 | –
O=C(O)c1ccc(C(=O)N2CCC(NC(=O)c3cc(Br)c(Br)[nH]3)CC2)cc1 | 14.9 | – | Kd (DNA gyrase subunit B [5]): 256 µM; Activity [2]: 84%
COC(=O)CCNC(=O)[C@H]1CC[C@H](CNC(=O)c2cc(Br)c(Br)[nH]2)CC1 | – | 100 | –
O=C(O)CNC(=O)[C@H]1CC[C@H](NC(=O)c2cc(Br)c(Br)[nH]2)CC1 | 15.1 | – | –
COC(=O)CCC(=O)N1CCC(N(Cc2ccccc2)C(=O)c2cc(Br)c(Br)[nH]2)CC1 | – | 100 | –
C=CCN(C(=O)c1cc(Br)c(Br)[nH]1)C1CCN(C(=O)CCC(=O)O)CC1 | – | 29 | –
COC(=O)CCC(=O)N1CCC(NC(=O)c2ccc[nH]2)CC1 | – | 100 | –
Nc1ncc(C(=O)N2CCN(C(=O)c3ccc[nH]3)CC2)[nH]1 | – | 100 | –

Compound | IC50 (DNA gyrase subunit B [1]) [µM] | Activity [3] [%] | also measured
COC(=O)CCC(=O)N1CCC(NC(=O)c2cc3ccccc3[nH]2)CC1 | – | 100 | –
C=CCN(C(=O)c1cc2ccccc2[nH]1)C1CCN(C(=O)CCC(=O)OC)CC1 | – | 100 | –
COC(=O)CCC(=O)N1CCC(N(Cc2ccccc2)C(=O)c2cc3ccccc3[nH]2)CC1 | – | 100 | –
COC(=O)CCNC(=O)[C@H]1CC[C@H](NC(=O)c2cc(Br)c(Br)[nH]2)CC1 | – | 100 | –
Nc1ncc(C(=O)N2CCN(Cc3ccc[nH]3)CC2)[nH]1 | – | 100 | –
O=C(NC1CCN(C(=O)c2ccc(O)c(O)c2)CC1)c1cc(Br)c(Br)[nH]1 | 2.84 | – | –
COC(=O)CNC(=O)[C@H]1CC[C@@H](NC(=O)c2cc(Br)c(Br)[nH]2)CC1 | – | 100 | –
COC(=O)CCC(=O)N1CCC(NC(=O)c2[nH]c(C)c(Cl)c2Cl)CC1 | 20 | – | –
CCOC(=O)C(=O)N1CCC(NC(=O)c2cc(Br)c(Br)[nH]2)CC1 | 4.35 | – | Activity [2]: 74%
O=C(O)CCC(=O)N1CCC(NC(=O)c2ccc[nH]2)CC1 | – | 100 | –
Cc1[nH]c(C(=O)NC2CCN(C(=O)CCC(=O)O)CC2)c(Cl)c1Cl | 0.48 | – | –
O=C(O)CC(=O)N1CCC(NC(=O)c2cc3ccccc3[nH]2)CC1 | 100 | – | –
Nc1ncc(C(=O)N2CCN(C(=O)c3c[nH]c4ccccc34)CC2)[nH]1 | – | 100 | –
O=C(O)CCNC(=O)[C@H]1CC[C@H](NC(=O)c2cc(Br)c(Br)[nH]2)CC1 | – | 100 | –
O=C(O)CCC(=O)N1CCC(N(Cc2ccccc2)C(=O)c2cc3ccccc3[nH]2)CC1 | – | 100 | –
O=C(NC1CCN(C(=O)c2ccc(O)c(O)c2)CC1)c1cc(Cl)c(Cl)[nH]1 | 8.08 | – | –
N#Cc1ccc(C(=O)N2CCC(NC(=O)c3cc(Br)c(Br)[nH]3)CC2)cc1 | – | 100 | –
O=C(O)CCNC(=O)[C@H]1CC[C@@H](NC(=O)c2cc(Br)c(Br)[nH]2)CC1 | 100 | – | –
O=C(O)CCC(=O)N1CCC(NC(=O)c2cc(Br)c(Br)[nH]2)CC1 | 1.55 | – | Kd (DNA gyrase subunit B [5]): 12.6 µM; IC50 (DNA gyrase subunit B [4]; read-out: IC50): 93.8 µM

Reference: ChEMBL document CHEMBL4041481, “Linker-switch approach towards new ATP binding site inhibitors of DNA gyrase B” (Eur J Med Chem, 2017)
